Laboratory results from ChEMBL document CHEMBL1961794, “Regulation of circadian behaviour and metabolism by synthetic REV-ERB agonists” (Nature, 2012).
The source made the active and inactive calls. The rule behind the calls is not given here.

Legend:
[1] = biological target: Nuclear receptor subfamily 1 group D member 2 (Homo sapiens, UniProt Q14995); test: Increased REV-ERB-beta LBD dependent repressor activity in HEK293 cell reporter assay; type: cell-based
[2] = biological target: Nuclear receptor subfamily 1 group D member 1 (Homo sapiens) (UniProt P20393); test: Recruitment of co-repressor NcoR1 to REV-ERB-alpha; type: functional
Method in brief: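 Biochemical corepressor-interaction assay using Luminex bead technology, measuring compound-dependent recruitment of an NCoR CoRNR box peptide to REV-ERBα. Mean ± s.e.m., n=3.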

[3] = Plasma concentration after 1 hour at 10mg/kg ip dose (10mg/ml suspension in 10%DMSO/10%Tween80); type: ADME, organism-based; settings: mouse, read-out: Conc_plasma
Method in brief: (§1)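 Mice received a single 10 mg/kg i.p. dose as a 10 mg/ml suspension in DMSO/Tween80/water (10/10/80). Plasma was sampled at 1, 2, 4 and 8 h post-injection and drug concentration reported in μM. Mean ± s.e.m., n=3.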

[4] = Plasma concentration after 4 hours at 10mg/kg ip dose (10mg/ml suspension in 10%DMSO/10%Tween80); type: ADME, organism-based; settings: mouse, read-out: Conc_plasma; method in brief: as §1
[5] = tested on: Mus musculus; test: Decreased expression of REV-ERB responsive gene Serpine1 in mouse liver after 6 days at 100 mg/kg; type: functional, organism-based; parameters: dose 100 mg/kg
[6] = biological target: Thyroid hormone receptor alpha (Homo sapiens) (UniProt P10827); test: Effect on THRA(NR1A1) dependent reporter activity in HEK293 cells at 20 uM; type: cell-based
Method in brief: (§2)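 Cotransfection assay in HEK293 cells with Gal4 DNA-binding domain–nuclear receptor fusions, covering a panel of all 48 human nuclear receptors. Compounds were tested at 20 μM, with reporter luciferase as the read-out. Mean ± s.e.m., n=3.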

[7] = biological target: Peroxisome proliferator-activated receptor alpha (Homo sapiens) (UniProt Q07869); test: Effect on PPARA(NR1C1) dependent reporter activity in HEK293 cells at 20 uM; type: cell-based
Method in brief: (§3)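 Specificity panel covering all 48 human nuclear receptors. HEK293 cells cotransfected with Gal4 DNA-binding domain–nuclear receptor fusions and a luciferase reporter. Compound tested at a single 20 μM concentration. Mean ± s.e.m., n=3.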

[8] = biological target: Peroxisome proliferator-activated receptor delta (Homo sapiens) (UniProt Q03181); test: Effect on PPARD(NR1C2) dependent reporter activity in HEK293 cells at 20 uM; type: cell-based; method in brief: as §3
[9] = biological target: Peroxisome proliferator-activated receptor gamma (Homo sapiens) (UniProt P37231); test: Effect on PPARG(NR1C3) dependent reporter activity in HEK293 cells at 20 uM; type: cell-based; method in brief: as §3
[10] = biological target: Nuclear receptor ROR-gamma (Homo sapiens) (UniProt P51449); test: Effect on RORG(NR1F3) dependent reporter activity in HEK293 cells at 20 uM; type: cell-based; method in brief: as §3
[11] = biological target: Nuclear receptor subfamily 1 group I member 2 (Homo sapiens, UniProt O75469); test: Effect on PXR(NR1I2) dependent reporter activity in HEK293 cells at 20 uM; type: cell-based; settings: hek293, 20 µM; method in brief: as §3
[12] = biological target: Hepatocyte nuclear factor 4-gamma (Homo sapiens) (UniProt Q14541); test: Effect on HNF4G(NR2A2) dependent reporter activity in HEK293 cells at 20 uM; type: cell-based; method in brief: as §3
[13] = biological target: Retinoic acid receptor RXR-beta (Homo sapiens) (UniProt P28702); test: Effect on RXRB(NR2B2) dependent reporter activity in HEK293 cells at 20 uM; type: cell-based; method in brief: as §3
[14] = biological target: Nuclear receptor subfamily 2 group C member 1 (Homo sapiens) (UniProt P13056); test: Effect on TR2(NR2C1) dependent reporter activity in HEK293 cells at 20 uM; type: cell-based; method in brief: as §2
[15] = biological target: Nuclear receptor subfamily 2 group C member 2 (Homo sapiens) (UniProt P49116); test: Effect on TR4(NR2C2) dependent reporter activity in HEK293 cells at 20 uM; type: cell-based; method in brief: as §2
[16] = biological target: COUP transcription factor 1 (Homo sapiens) (UniProt P10589); test: Effect on TFCOUP1(NR2F1) dependent reporter activity in HEK293 cells at 20 uM; type: cell-based; method in brief: as §2
[17] = biological target: COUP transcription factor 2 (Homo sapiens) (UniProt P24468); test: Effect on TFCOUP2(NR2F2) dependent reporter activity in HEK293 cells at 20 uM; type: cell-based; method in brief: as §2
[18] = biological target: Nuclear receptor subfamily 2 group F member 6 (Homo sapiens) (UniProt P10588); test: Effect on EAR2(NR2F6) dependent reporter activity in HEK293 cells at 20 uM; type: cell-based; method in brief: as §3
[19] = biological target: Estrogen-related receptor gamma (Homo sapiens) (UniProt P62508); test: Effect on ERR3(NR3B3) dependent reporter activity in HEK293 cells at 20 uM; type: cell-based; method in brief: as §3
[20] = biological target: Glucocorticoid receptor (Homo sapiens) (UniProt P04150); test: Effect on GCR(NR3C1) dependent reporter activity in HEK293 cells at 20 uM; type: cell-based; method in brief: as §3
[21] = biological target: Mineralocorticoid receptor (Homo sapiens) (UniProt P08235); test: Effect on MCR(NR3C2) dependent reporter activity in HEK293 cells at 20 uM; type: cell-based; method in brief: as §3
[22] = biological target: Progesterone receptor (Homo sapiens) (UniProt P06401); test: Effect on PGR(NR3C3) dependent reporter activity in HEK293 cells at 20 uM; type: cell-based; method in brief: as §3
[23] = biological target: Androgen receptor (Homo sapiens) (UniProt P10275); test: Effect on AR(NR3C4) dependent reporter activity in HEK293 cells at 20 uM; type: cell-based; method in brief: as §3
[24] = biological target: Steroidogenic factor 1 (Homo sapiens) (UniProt Q13285); test: Effect on SF1(NR5A1) dependent reporter activity in HEK293 cells at 20 uM; type: cell-based; method in brief: as §3
[25] = biological target: Nuclear receptor subfamily 0 group B member 1 (Homo sapiens) (UniProt P51843); test: Effect on DAX1(NR0B1) dependent reporter activity in HEK293 cells at 20 uM; type: cell-based; method in brief: as §3
[26] = biological target: T1, Nuclear receptor subfamily 1 group D member 1 (Homo sapiens, UniProt P20393); test: Increased REV-ERB-alpha LBD dependent repressor activity in HEK293 cell reporter assay; type: cell-based; settings: read-out: IC50
T1 sequence (P20393 whole entry): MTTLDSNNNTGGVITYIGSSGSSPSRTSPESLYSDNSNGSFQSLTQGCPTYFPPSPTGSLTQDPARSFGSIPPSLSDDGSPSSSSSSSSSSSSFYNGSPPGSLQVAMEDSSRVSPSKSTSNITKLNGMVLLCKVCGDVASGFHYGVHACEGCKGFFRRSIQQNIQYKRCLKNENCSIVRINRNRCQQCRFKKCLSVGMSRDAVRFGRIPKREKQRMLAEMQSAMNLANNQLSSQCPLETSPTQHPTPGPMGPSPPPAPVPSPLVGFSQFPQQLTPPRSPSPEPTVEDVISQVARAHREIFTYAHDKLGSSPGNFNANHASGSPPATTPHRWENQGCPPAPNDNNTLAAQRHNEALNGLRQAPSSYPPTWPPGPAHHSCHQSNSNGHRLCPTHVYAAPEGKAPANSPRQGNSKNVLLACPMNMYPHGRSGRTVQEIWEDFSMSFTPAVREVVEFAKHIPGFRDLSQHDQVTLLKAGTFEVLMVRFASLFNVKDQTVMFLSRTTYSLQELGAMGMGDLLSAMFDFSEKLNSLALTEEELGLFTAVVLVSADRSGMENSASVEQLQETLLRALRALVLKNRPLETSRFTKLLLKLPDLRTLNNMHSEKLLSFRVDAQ

Chain of Nuclear receptor subfamily 2 group C member 1 (Homo sapiens) (P13056 whole entry): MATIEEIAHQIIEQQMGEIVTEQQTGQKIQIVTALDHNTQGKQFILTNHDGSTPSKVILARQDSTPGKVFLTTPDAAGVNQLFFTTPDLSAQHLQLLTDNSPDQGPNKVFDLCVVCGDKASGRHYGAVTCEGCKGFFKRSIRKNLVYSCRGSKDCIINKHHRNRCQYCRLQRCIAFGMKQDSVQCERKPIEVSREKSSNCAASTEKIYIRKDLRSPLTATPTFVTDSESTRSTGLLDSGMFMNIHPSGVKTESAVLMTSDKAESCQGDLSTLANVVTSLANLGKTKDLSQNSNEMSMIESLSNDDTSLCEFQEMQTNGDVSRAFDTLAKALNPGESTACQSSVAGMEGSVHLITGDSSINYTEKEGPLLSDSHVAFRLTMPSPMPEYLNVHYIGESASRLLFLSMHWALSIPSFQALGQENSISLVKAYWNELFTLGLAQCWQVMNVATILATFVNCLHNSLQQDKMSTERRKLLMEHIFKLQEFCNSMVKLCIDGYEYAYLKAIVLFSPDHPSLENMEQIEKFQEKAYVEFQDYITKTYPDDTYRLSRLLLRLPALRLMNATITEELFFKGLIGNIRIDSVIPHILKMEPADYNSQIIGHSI
Chain of Nuclear receptor ROR-gamma (Homo sapiens) (P51449 whole entry): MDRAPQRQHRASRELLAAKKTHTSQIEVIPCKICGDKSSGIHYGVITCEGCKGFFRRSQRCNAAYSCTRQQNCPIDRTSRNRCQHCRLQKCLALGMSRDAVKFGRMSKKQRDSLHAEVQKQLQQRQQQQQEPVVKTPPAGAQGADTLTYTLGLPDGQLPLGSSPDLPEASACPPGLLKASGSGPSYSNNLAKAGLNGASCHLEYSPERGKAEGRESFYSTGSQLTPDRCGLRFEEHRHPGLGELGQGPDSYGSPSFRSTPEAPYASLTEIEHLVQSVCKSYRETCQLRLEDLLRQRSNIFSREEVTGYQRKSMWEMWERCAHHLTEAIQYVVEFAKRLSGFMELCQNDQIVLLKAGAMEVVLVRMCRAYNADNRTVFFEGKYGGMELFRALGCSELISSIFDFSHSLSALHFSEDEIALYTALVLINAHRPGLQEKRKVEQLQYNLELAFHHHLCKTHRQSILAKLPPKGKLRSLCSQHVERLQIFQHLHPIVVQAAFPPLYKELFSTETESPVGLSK
Chain of Mineralocorticoid receptor (Homo sapiens) (P08235 whole entry): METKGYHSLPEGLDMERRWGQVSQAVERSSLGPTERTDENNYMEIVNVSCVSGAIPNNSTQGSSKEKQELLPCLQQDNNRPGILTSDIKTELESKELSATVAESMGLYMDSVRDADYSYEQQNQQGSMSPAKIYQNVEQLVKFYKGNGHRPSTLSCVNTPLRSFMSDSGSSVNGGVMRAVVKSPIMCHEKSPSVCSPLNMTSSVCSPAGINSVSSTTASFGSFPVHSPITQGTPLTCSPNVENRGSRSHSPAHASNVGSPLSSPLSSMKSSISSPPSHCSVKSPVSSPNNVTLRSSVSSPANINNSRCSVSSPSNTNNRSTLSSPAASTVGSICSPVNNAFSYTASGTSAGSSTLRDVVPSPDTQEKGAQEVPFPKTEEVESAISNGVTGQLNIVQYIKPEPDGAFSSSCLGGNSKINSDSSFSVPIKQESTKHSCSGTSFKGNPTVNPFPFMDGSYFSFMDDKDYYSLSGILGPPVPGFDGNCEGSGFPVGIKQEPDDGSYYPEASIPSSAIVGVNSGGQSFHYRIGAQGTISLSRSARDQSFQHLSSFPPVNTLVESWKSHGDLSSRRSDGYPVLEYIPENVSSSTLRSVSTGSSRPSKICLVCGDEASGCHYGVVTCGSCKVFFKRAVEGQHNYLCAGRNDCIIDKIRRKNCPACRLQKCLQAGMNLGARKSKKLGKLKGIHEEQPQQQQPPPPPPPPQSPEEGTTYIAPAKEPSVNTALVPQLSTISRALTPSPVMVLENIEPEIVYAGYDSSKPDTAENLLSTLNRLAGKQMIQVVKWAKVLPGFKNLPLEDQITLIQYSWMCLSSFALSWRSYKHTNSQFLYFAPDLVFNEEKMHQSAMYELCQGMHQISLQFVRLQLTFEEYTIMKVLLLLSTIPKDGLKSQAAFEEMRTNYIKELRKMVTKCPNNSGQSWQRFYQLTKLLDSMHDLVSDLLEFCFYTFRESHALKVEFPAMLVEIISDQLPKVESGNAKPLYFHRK
Chain of Hepatocyte nuclear factor 4-gamma (Homo sapiens) (Q14541 whole entry): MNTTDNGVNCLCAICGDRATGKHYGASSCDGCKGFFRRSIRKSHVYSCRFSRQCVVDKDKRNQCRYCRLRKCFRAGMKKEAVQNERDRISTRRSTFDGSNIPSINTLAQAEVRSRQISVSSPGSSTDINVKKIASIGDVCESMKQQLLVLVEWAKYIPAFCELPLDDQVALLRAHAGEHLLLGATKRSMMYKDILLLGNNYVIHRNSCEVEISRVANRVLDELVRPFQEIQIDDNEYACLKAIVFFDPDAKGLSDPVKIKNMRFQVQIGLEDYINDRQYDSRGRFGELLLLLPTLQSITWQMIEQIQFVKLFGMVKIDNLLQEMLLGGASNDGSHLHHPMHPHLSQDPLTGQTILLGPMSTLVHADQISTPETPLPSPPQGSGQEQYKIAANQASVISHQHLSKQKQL
Chain of Nuclear receptor subfamily 1 group D member 2 (Q14995 whole entry, the tested form may be a part): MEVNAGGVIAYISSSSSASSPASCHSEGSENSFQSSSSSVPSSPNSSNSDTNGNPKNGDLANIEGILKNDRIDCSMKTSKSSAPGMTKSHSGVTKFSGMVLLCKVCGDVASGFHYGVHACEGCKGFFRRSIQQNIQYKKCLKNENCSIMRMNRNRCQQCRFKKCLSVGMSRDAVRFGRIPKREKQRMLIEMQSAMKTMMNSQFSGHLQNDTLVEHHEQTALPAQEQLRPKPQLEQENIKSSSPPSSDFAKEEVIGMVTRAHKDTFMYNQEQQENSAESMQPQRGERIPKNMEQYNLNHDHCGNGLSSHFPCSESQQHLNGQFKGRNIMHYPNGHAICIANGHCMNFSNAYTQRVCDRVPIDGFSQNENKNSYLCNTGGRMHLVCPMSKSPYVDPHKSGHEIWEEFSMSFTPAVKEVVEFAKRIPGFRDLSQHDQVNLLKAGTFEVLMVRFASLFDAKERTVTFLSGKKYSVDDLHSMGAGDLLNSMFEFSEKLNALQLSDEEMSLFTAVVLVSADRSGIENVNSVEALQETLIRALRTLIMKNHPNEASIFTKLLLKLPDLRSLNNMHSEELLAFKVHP
Chain of Thyroid hormone receptor alpha (Homo sapiens) (P10827 whole entry, the tested form may be a part): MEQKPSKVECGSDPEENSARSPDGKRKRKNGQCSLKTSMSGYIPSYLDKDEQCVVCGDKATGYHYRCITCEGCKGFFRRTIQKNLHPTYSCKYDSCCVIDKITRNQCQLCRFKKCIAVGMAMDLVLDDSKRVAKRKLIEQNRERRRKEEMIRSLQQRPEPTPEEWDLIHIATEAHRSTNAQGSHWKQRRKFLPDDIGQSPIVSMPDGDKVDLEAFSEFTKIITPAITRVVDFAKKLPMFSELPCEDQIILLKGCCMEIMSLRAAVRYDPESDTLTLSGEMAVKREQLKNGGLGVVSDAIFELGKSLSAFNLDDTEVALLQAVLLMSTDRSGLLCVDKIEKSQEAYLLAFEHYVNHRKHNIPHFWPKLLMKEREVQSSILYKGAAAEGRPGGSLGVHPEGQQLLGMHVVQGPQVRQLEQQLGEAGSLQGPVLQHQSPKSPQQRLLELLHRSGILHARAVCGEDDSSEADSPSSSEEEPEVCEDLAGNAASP
Chain of Glucocorticoid receptor (Homo sapiens) (P04150 whole entry): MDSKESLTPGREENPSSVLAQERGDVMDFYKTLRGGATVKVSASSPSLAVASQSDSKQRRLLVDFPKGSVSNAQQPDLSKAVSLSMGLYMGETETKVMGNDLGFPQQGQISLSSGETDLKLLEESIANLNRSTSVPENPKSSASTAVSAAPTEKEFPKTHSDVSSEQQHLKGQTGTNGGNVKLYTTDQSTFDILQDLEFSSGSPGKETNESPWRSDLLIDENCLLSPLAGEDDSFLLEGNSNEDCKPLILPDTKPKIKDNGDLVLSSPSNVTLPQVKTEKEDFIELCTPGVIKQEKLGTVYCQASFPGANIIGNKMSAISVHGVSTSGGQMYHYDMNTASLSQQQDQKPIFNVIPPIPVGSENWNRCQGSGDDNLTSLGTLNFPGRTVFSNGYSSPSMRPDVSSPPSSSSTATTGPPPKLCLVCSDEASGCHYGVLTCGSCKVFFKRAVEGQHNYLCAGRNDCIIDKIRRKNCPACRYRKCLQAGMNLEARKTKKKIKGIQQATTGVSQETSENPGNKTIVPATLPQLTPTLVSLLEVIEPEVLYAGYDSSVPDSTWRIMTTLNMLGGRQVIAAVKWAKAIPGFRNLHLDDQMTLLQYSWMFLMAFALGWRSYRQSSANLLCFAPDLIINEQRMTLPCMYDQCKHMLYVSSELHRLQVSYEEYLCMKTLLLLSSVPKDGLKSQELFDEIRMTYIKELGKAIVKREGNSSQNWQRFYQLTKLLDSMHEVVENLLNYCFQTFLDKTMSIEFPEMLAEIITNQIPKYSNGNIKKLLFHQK
Chain of Estrogen-related receptor gamma (Homo sapiens) (P62508 whole entry): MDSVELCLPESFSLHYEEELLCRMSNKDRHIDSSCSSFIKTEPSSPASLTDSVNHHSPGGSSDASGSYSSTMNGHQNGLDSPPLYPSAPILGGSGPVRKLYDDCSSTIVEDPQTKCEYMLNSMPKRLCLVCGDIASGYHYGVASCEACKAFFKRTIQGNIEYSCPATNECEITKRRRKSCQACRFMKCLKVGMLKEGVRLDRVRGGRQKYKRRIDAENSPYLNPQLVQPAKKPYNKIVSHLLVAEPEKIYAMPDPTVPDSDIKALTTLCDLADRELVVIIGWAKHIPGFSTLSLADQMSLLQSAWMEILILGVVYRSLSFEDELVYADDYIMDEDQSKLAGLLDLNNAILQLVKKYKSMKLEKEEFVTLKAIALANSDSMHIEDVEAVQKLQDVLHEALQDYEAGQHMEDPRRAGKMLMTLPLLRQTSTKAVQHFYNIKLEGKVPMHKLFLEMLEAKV

| Compound | IC50 [1] | NcoR1_recruitment [2] | concentration at 1 h [3] [nM] | concentration at 4 h [4] [nM] | Reduced_Serpine1_gene_exp [5] | inhibition [6] | inhibition [7] | inhibition [8] | inhibition [9] | inhibition [10] | Inhibition [11] | inhibition [12] | inhibition [13] | inhibition [14] | inhibition [15] | inhibition [16] | inhibition [17] | inhibition [18] | inhibition [19] | inhibition [20] | also measured |
| --- | --- | --- | --- | --- | --- | --- | --- | --- | --- | --- | --- | --- | --- | --- | --- | --- | --- | --- | --- | --- | --- |
| CCOC(=O)N1CCC(CN(Cc2ccc(Cl)cc2)Cc2ccc([N+](=O)[O-])s2)C1 (stereo unspecified) [SR9009] | 800 nM (agonist) | Dose-dependent effect | 1400 | 220 | Active | inactive | inactive | inactive | inactive | inactive | Not Active | inactive | inactive | inactive | inactive | inactive | inactive | inactive | inactive | inactive | inhibition [21]: inactive; inhibition [22]: inactive; inhibition [23]: inactive; inhibition [24]: inactive; inhibition [25]: inactive |
| CCCCCNC(=O)N1CCC(CN(Cc2ccc(Cl)cc2)Cc2ccc([N+](=O)[O-])s2)C1 (stereo unspecified) [SR9011] | 560 nM (agonist) | Dose-dependent effect | 1550 | 110 | Active | inactive | inactive | inactive | inactive | inactive | Not Active | inactive | inactive | inactive | inactive | inactive | inactive | inactive | inactive | inactive | IC50 [26]: 790 nM (agonist); inhibition [21]: inactive; inhibition [22]: inactive; inhibition [23]: inactive; inhibition [24]: inactive; inhibition [25]: inactive |
